Measured values taken from ChEMBL document CHEMBL4038263, “Flavonoids from Erythrina schliebenii” (J Nat Prod, 2017).
In brackets after ≈: the same amount, converted by molar mass.

Columns and labels:
MDA-MB-231 = test: Cytotoxicity against human MDA-MB-231 cells; assay type: functional, cell-based
[1] = tested on: Mycobacterium tuberculosis; test: Antimycobacterial activity against Mycobacterium tuberculosis H37Rv; assay type: functional
Summary of the method: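 Read-out is the minimum inhibitory concentration (MIC). Crude extracts are expressed in μg mL−1 and isolated constituents in μM. Isonicotinylhydrazine and rifampicin served as reference controls.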

Row | SMILES | EC50 (MDA-MB-231) | MIC [1]
1 | COc1ccc(-c2coc3cc(O)cc(O)c3c2=O)cc1OC | 31.8 µM | 102 µM (≈ 32 µg/mL)
2 | COc1ccc(/C=C/C(=O)c2c(O)cc(OC)c(OC)c2OC)cc1 | 291 µM | 92.9 µM (≈ 32 µg/mL)
3 | COc1ccc(-c2coc3cc(O)cc(O)c3c2=O)cc1CC=C(C)C | 27.9 µM | 36.9 µM (≈ 13 µg/mL)
4 | COc1cc(-c2coc3cc(O)cc(O)c3c2=O)cc(OC)c1OC | 29 µM | 93 µM (≈ 32 µg/mL)
5 | COc1ccc([C@@H]2CC(=O)c3c(cc(OC)c(OC)c3OC)O2)cc1 | 291 µM | 92.9 µM (≈ 32 µg/mL)
6 | COc1cc(OC)c([C@@H]2COc3cc4c(c(O)c3C2=O)C=CC(C)(C)O4)cc1OC | 58 µM | 67.6 µM (≈ 27.9 µg/mL)
7 | COc1c(O)cc(-c2coc3cc(O)cc(O)c3c2=O)cc1CC=C(C)C | 77 µM | 86.9 µM (≈ 32 µg/mL)
8 | COc1cc(-c2coc3cc(O)cc(O)c3c2=O)cc(CC=C(C)C)c1OC | 49.4 µM | 77.2 µM (≈ 29.5 µg/mL)
9 | C=C(C)/C=C/c1cc(-c2coc3cc(O)cc(O)c3c2=O)cc(O)c1OC | 13 µM | 87.4 µM (≈ 32 µg/mL)
10 | COc1cc(OC)c(C2COc3cc(O)cc(O)c3C2=O)cc1OC (stereo not given) | 275 µM | 92.5 µM (≈ 32 µg/mL)
11 | COc1cc2c(cc1CC=C(C)C)[C@@H]1Oc3cc(O)ccc3[C@@H]1CO2 |  | 90.8 µM (≈ 30.7 µg/mL)
12 | CC1(C)C=Cc2c(cc3occ(-c4ccc(O)cc4O)c(=O)c3c2O)O1 | 16.9 µM | 90.9 µM (≈ 32 µg/mL)
13 | COc1c(CC=C(C)C)cc([C@@H]2CC(=O)c3c(O)cc(O)cc3O2)cc1CC=C(C)C | 21.6 µM | 49.5 µM (≈ 20.9 µg/mL)
14 | COc1ccc(-c2cc(=O)c3c(OC)c(OC)c(OC)cc3o2)cc1 | 292 µM | 93.5 µM (≈ 32 µg/mL)
15 | CC(C)=CCc1cc([C@@H]2CC(=O)c3c(O)cc(O)cc3O2)cc(CC=C(C)C)c1O [ABYSSINONE V] |  | 78.3 µM (≈ 32 µg/mL)
16 | COc1ccc([C@@H]2CC(=O)c3c(cc(OC)c(O)c3OC)O2)cc1 [HAMILTONE A] | 201 µM | 96.9 µM (≈ 32 µg/mL)
17 | NNC(=O)c1ccncc1 [ISONIAZID] |  | 0.3 µM (≈ 0.0411 µg/mL)
18 | C=C(C)[C@@H]1CC[C@]2(C)CC[C@]3(C)[C@H](CC[C@@H]4[C@@]5(C)CC[C@H](O)C(C)(C)[C@@H]5CC[C@]43C)[C@@H]12 [LUPEOL] | 209 µM | 
19 | CO[C@H]1/C=C/O[C@@]2(C)Oc3c(C)c(O)c4c(O)c(c(/C=N/N5CCN(C)CC5)c(O)c4c3C2=O)NC(=O)/C(C)=C\C=C\[C@H](C)[C@H](O)[C@@H](C)[C@@H](O)[C@@H](C)[C@H](OC(C)=O)[C@@H]1C [RIFAMPIN] |  | 0.09 µM (≈ 0.0741 µg/mL)
20 | COc1ccc(-c2cc(=O)c3c(OC)c(OC)c(OC)cc3o2)cc1OC [SINENSETIN] | 269 µM | 85.9 µM (≈ 32 µg/mL)
